M5 antag: antagonists of human muscarinic M5 receptor (CHRM5); P08912; CHO-hM5 cells, Fluo-8 calcium fluorescence, ACh EC80; inhibition, % at 3 µM; 360,000 tested, 0.59% active;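 active means inhibition above a per-plate cutoff, the mean of that plate's test compounds plus 3 SD, cut at about 27% in these data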;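 further: 0% = acetylcholine EC80 with DMSO and 100% = DMSO without agonist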
CHRM1 PAM: human CHRM1 positive allosteric modulation; 360,000 tested, 0.088% active; CHO-K1 hM1, Fluo-8 calcium fluorescence, ACh EC20; 0% = ACh EC20, 100% = maximal ACh; AID 588819; P11229; activation, % at 3 µM; in the data active means activation above about 19%, passing the limit was not always enough
Target sequence (P11229 whole entry, looked up): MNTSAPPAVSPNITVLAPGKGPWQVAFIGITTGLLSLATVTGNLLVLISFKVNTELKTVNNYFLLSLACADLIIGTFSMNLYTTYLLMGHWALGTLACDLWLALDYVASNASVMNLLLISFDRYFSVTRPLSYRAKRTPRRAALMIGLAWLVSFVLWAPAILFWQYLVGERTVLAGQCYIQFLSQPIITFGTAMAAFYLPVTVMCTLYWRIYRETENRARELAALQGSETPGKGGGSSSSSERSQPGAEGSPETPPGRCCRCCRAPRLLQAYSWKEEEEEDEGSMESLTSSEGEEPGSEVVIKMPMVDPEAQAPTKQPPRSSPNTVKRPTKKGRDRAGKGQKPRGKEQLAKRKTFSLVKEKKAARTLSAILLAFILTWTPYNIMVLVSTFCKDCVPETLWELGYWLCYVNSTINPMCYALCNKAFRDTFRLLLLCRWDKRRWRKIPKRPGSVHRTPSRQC
CHRM1 agonist: activates human CHRM1 receptor; P11229; CHO-K1 hM1, Fluo-8 calcium fluorescence, agonist mode; 0% DMSO, 100% acetylcholine EC100; activation, % at 3 µM; 360,000 tested, 0.33% active; AID 588814;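 active means activation above the run's mean compound activation plus 3 SD, cut at about 16% in these data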;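 further: peak over basal fluorescence ratio within a 140 s kinetic read after compound addition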
M1 antag: blocks human M1 muscarinic receptor; AID 588852; P11229; CHO-K1 hM1, Fluo-8 calcium fluorescence, ACh EC80 antagonist; 360,000 tested, 1.3% active; inhibition, % at 3 µM;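 active means percent inhibition above its own plate's cutoff, namely the mean of that plate's compound wells plus 3 SD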;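 further: peak over basal fluorescence ratio during 140 s after agonist addition; 0% = ACh EC80 plus DMSO and 100% = DMSO alone without agonist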
CHRM5 PAM: potentiates acetylcholine response at human M5 receptor; P08912; CHO-K1 hM5, Fluo-8 calcium, ACh EC20 PAM; 0% = ACh EC20, 100% = ACh EC100; activation, % at 3 µM; 360,000 tested, 0.3% active;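 active means activation above the run cutoff, the mean activation of all test compounds plus 3 SD, cut at about 18% in these data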
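Assay system: CHO-K1 hM5 cells. Also added: acetylcholine at EC20 concentration, added after compound. Dosing: 3 µM, single dose. Times: compound preincubation 140 s before EC20 acetylcholine addition. Signal: Fluo-8 calcium fluorescence. Measure: % activation relative to EC20 and EC100 ACh responses. Repeats: singlicate, one well per test compound.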
CHRM5 agonist: agonists of human muscarinic M5 receptor (CHRM5) | P08912 | CHO-K1 hM5 cells, Fluo-8 calcium fluorescence; 0% DMSO wells, 100% maximal acetylcholine response | activation, % at 3 µM | 360,000 tested, 0.19% active | AID 624037;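 active means activation above the run's mean over test compounds plus 3 SD, cut at about 23% in these data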;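 further: signal is peak over basal fluorescence ratio across the kinetic read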
An asterisk follows results filed as active; nt = not tested or not shown; ! = repeats disagree. Compounds with a hit are over-represented: about 2% of the library has one in this group of screens.

SMILES | M5 antag | CHRM1 PAM | CHRM1 agonist | M1 antag | CHRM5 PAM | CHRM5 agonist
Cc1cc(Br)cn2c(Cc3ccccc3)c(-c3ccc(C#N)cc3)nc12 | 11 | -5 | -6 | -17 | -1 | -1
Cc1nccn1CC(=O)c1ccccc1 | 12 | 9 | -4 | -7 | 4 | -2
O=C(CSc1nnc(Cc2ccccc2)o1)c1cc(F)ccc1F | 3 | 12 | -2 | -9 | 21* | -1
Cc1ccc(S(=O)(=O)NC(=O)C2(C)CCN2C(=O)c2ccccc2CCc2ccccc2)cc1 (stereo not given) | 0 | -2 | -4 | -2 | -1 | 1
O=C(O)Cc1ccc2ccc3ccccc3c2c1 | -17 | 19 | 1 | -22 | 19* | 3
CCn1nc(C(=O)N2CCc3ccccc3C2)c2ccccc2c1=O | 8 | 4 | -2 | 1 | -7 | -4
CC(C)N(C)Cc1nnnn1CC(=O)NCCc1cccc(C(F)(F)F)c1 | 1 | 8 | -1 | -9 | 22* | 3
O=C1NC[C@H](CCCCN2C[C@H](Cc3ccccc3)N(CCC3CCCCC3)C(=O)C2=O)N(CCc2ccccc2)C1=O | 0 | nt | nt | nt | -2 | 2
CCCCC1(COC(=O)CCC(=O)O)C(=O)N(c2ccccc2)N(c2ccccc2)C1=O | 4 | 1 | -3 | -24 | -1 | 0
O=C(Nc1ccc(N2CCCC2)cc1)c1ccc(Cl)cc1Cl | 4 | 7 | -6 | -11 | 2 | -7
Clc1ccc(-c2cn(-c3ccccc3)c3[n+]2CCS3)cc1 | 9 | -33 | -13 | 58* | -5 | -9
COc1cccc(NC(=O)Nc2cc(C)ccc2OC)c1 | 1 | 5 | -8 | -4 | -1 | -4
O=C(NCCc1ccccc1)c1ccc(NC(=O)c2cccnc2)cc1 | 2 | 8 | -4 | -19 | 0 | -3
CNc1nc2cc([N+](=O)[O-])c([N+](=O)[O-])cc2nc1NC | 30* | -11 | 2 | 30* | -14 | 11
COc1ccc(/C=C/CN2CCN(Cc3ccccc3)C(CCO)C2)cc1 (stereo not given) | -20 | -9 | -13 | 6 | 2 | -7
O=C(COc1ccccc1C(=O)O)Nc1nc2ccc([N+](=O)[O-])cc2s1 | 20 | -10 | 4 | 26* | -22 | 8
CN(C(=O)CSc1nc2ccccc2n1C)C1CCS(=O)(=O)C1 (stereo not given) | 2 | -3 | -4 | 29* | -5 | 0
CSc1ccc(CN2CCC(Cc3ccccc3)CC2)cc1 | 1 | -29 | -9 | 50* | -15 | -25
CCc1ccc2[nH]c(O)c(N=Nc3nc(-c4ccccc4)cs3)c2c1 | -1 | -3 | 20* | 7 | -2 | 2
CC(C)[C@@H]1CC[C@@H](C)C[C@H]1OC(=O)C[n+]1cc(-c2ccc(Cl)cc2)n2c1CCCCC2 | 77* | -23 | -4 | 94* | -32 | -19
OCCC1CN(Cc2ccncc2)CCN1C1CCCC1 (stereo not given) | 2 | -9 | -11 | 12 | -3 | -4
C[C@@H](NC(=O)c1ncn2c1C(=O)NC[C@@H]2C)c1ccccc1 | -6 | 2 | -2 | -12 | 4 | 1
CCOc1ccccc1N1CCN(C2=C(NS(=O)(=O)c3cccs3)C(=O)c3ccccc3C2=O)CC1 | -2 | -23 | -6 | 60* | -7 | -3
Cc1nn(Cc2ccc(Cl)c(Cl)c2)c(C)c1NC(=O)c1cn(-c2ccccc2)nc1-c1ccccc1 | 4 | -3 | -4 | 3 | 25* | -2
C[C@]12c3[nH]c4cc(-c5ccco5)ccc4c3CCN1C(=O)[C@@H](CC(=O)NCc1cccc(C(F)(F)F)c1)C[C@@H]2C(=O)N1CCCCC1 | -7 | 4 | -1 | -12 | 3 | 0
SMILES | M5 antag | CHRM1 PAM | CHRM1 agonist | M1 antag | CHRM5 PAM | CHRM5 agonist
Cc1cc(C(=O)O)cc(S(=O)(=O)Nc2ccccc2C(=O)NC(C)c2ccccc2)c1C (stereo not given) | 3 | 9 | -3 | -11 | 3 | -3
O=C(c1ccccc1F)N1CCN(Cc2ccc3c(c2)OCO3)CC1 | 7 | 4 | -5 | -4 | -2 | -2
COc1ccc(C2/C=C\CN(C(=O)Nc3ccc(C(F)(F)F)cc3)CC(=O)N2Cc2ccc(F)cc2)cc1 (stereo not given) | 18 | -21 | -3 | 38* | -29 | 2
O=C(O)c1ccc(-c2ccc(/C=N/Nc3ccc([N+](=O)[O-])cc3)o2)cc1 | 28* | 2 | 18* | 10 | -13 | 55*
CCOC(=O)N1CCN(CCC(=O)Nc2cccc(Cl)c2C)CC1 | 4 | -27 | 52* | 39* | -4 | 2
COc1ccc(CCN=Cc2ccccc2O)cc1OC | 0 | 7 | -2 | -10 | 0 | 1
CC(=O)N1C2=CCCC3CCCCC23c2ccccc21 (stereo not given) | 6 | 7 | -7 | -19 | 3 | -1
COc1ccccc1NC(=O)Nc1nnc([C@@H]2C[C@H](O)[C@@H](CO)O2)s1 | -2 | 11 | 1 | -12 | -2 | 0
O=C1C=CC(=Nc2ccc3c(c2)Cc2cc(F)ccc2-3)O1 | -1 | 1 | -6 | -11 | 13 | -8
Cc1cn([C@H]2C[C@H](O)[C@@H](CNCc3cccn3-c3ccncc3)O2)c(=O)[nH]c1=O | 15 | 2 | -8 | -5 | -2 | 1
Cc1[nH]n(-c2ccc(Cl)cc2)c(=O)c1C(=O)c1ccccc1 | -2 | 4 | -8 | 2 | -2 | -1
CCOC(=O)c1ccc(NC(=O)CCc2nc(-c3ccccc3Cl)no2)cc1 | 17 | -5 | 0 | 14 | -14 | 3
CC(C)c1ccc(/C=C/C(=O)NC(=S)Nc2ccc(CN3CCOCC3)cc2)cc1 | 41* | -30 | -12 | 48* | -18 | -8
CC(C)C(O)(C#CCN1CCCCC1)C(C)C | 31* | -27 | -14 | 64* | -19 | -8
C(=C\c1ccccc1)/CN1CCN(C(c2ccccc2)c2nnnn2-c2ccc3c(c2)OCCO3)CC1 (stereo not given) | 75* | -25 | -7 | 95* | -22 | -8
CC(C)(C)N(Cc1cc2ccccc2[nH]c1=O)C(=O)c1cccc([N+](=O)[O-])c1 | 3 | -21 | -5 | 57* | -15 | -14
COc1ccccc1N1CCN(CC(=O)Nc2ccccc2C(=O)NCCc2ccccc2)CC1 | 18 | -8 | -1 | 29* | -31 | 1
COc1cccc(Oc2ccc(N)cn2)c1 | 1 | -6 | -5 | 15 | 0 | -2

Screening results from PubChem BioAssay.
